According to ChEMBL document CHEMBL1135792, “Inhibition of the antibacterial target UDP-(3-O-acyl)-N-acetylglucosamine deacetylase (LpxC): isoxazoline zinc amidase inhibitors bearing diverse metal binding groups” (J Med Chem, 2002):
Converted amounts (≈) assume the structure as drawn.

Key:
Escherichia coli [1] = assay: Inhibition of Escherichia coli growth in vitro.; assay type: functional
[2] = biological target: T1, UDP-3-O-acyl-N-acetylglucosamine deacetylase (Escherichia coli K-12, UniProt P0A725); assay: Inhibition of Escherichia coli LpxC(UDP-3-O-[R-3-hydroxymyristoyl]-GlcNAc deacetylase.
T1 sequence (P0A725 whole entry): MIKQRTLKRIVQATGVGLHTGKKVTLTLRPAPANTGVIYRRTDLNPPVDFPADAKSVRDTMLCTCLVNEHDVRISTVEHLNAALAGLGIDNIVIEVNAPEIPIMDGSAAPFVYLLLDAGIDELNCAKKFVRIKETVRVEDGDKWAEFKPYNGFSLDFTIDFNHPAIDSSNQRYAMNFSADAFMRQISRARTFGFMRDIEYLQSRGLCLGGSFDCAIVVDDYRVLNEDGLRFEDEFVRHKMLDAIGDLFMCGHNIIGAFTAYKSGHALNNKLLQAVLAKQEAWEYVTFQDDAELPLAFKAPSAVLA
In short: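 Purified E. coli LpxC (2.5 nM) preincubated 30 min on ice with inhibitor (0.1-500 µg/mL) and 1 mg/mL BSA. Stopped with NaOH, substrate and product separated by PEI-cellulose TLC, phosphorimaged. IC50 from eq 1.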

Escherichia coli [3] = assay: Inhibition of EnvAl Escherichia coli growth in vitro.; assay type: functional
Escherichia coli [4] = assay: Antibacterial activity against EnvA1 Escherichia coli; assay type: functional
Escherichia coli [5] = assay: Inhibitory activity measured against Escherichia coli; assay type: functional
Escherichia coli [6] = assay: Antibacterial activity against Escherichia coli
Escherichia coli [7] = assay: Inhibition of Escherichia coli LpxC in a second order rate constant
In short: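 Purified E. coli LpxC (100 µM) preincubated at 30 °C with inhibitor (0-0.8 mM) in 100 mM bis-Tris pH 7, 12% DMF. Aliquots taken over time, diluted 10-fold into 27 mM UDP-GlcNAc, bis-Tris pH 7, 30 °C. UDP-GlcN read by fluorescamine (ex 395/em 485 nm). Pseudo-first-order kobs fit to exponential decay, then plotted against inhibitor concentration and fit by eq 2.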

Row | Structure (SMILES) | zone diameter (Escherichia coli [1]) | IC50 [2] | zone diameter (Escherichia coli [3]) | MIC (Escherichia coli [4]) | zone diameter (Escherichia coli [5]) | MIC (Escherichia coli [6]) | Ki (Escherichia coli [7])
1 | COc1ccc(C2=NOC(CS)C2)cc1 (racemic) | < 6 mm | 22 µM | < 6 mm | – | – | – | –
2 | COc1ccc(C2=NOC(C(=O)Nc3nccs3)C2)cc1 (racemic) | < 6 mm | > 392 µM | < 6 mm | – | – | – | –
3 | COc1ccc(C2=NO[C@H](C(=O)NO)C2)cc1 | – | 4.37 µM | 26 mm | 3.9 mg/L (≈ 16.5 µM) | < 6 mm | – | –
4 | COc1ccc(C2=NOC(C(=O)Nc3ccccn3)C2)cc1 (racemic) | < 6 mm | > 336 µM | < 6 mm | – | – | – | –
5 | COc1ccc(C2=NOC(C(=O)O)C2)cc1 (racemic) | < 6 mm | > 450 µM | < 6 mm | – | – | – | –
6 | COc1ccc(C2=NOC(S(C)(=O)=O)C2)cc1 (racemic) | < 6 mm | > 392 µM | < 6 mm | – | – | – | –
7 | COc1ccc(C2=NOC(C(=O)NO)C2)cc1 (racemic) | < 6 mm | 13 µM | 21 mm | – | – | – | –
8 | COc1ccc(C2=NOC(C(=O)CSC(C)=O)C2)cc1 (racemic) | < 6 mm | 12 µM | < 6 mm | – | – | – | –
9 | COc1ccc(C2=NOC(C(=O)NNC=O)C2)cc1 (racemic) | < 6 mm | 400 µM | < 6 mm | – | – | – | –
10 | CO[C@H]1/C=C/O[C@@]2(C)Oc3c(C)c(O)c4c(O)c(c(/C=N/N5CCN(C)CC5)c(O)c4c3C2=O)NC(=O)/C(C)=C\C=C\[C@H](C)[C@H](O)[C@@H](C)[C@@H](O)[C@@H](C)[C@H](OC(C)=O)[C@@H]1C [RIFAMPIN] | – | – | – | – | – | 2 mg/L (≈ 2.43 µM) | –
11 | COc1ccc(C2=NOC(C(=O)CS)C2)cc1 (racemic) | < 6 mm | 27 µM | < 6 mm | – | – | – | –
12 | COc1ccc(C2=NOC(P(C)(=O)O)C2)cc1 (racemic) | < 6 mm | 170 µM | < 6 mm | – | – | – | –
13 | COc1ccc(C2=NO[C@@H](C(=O)NO)C2)cc1 | < 6 mm | – | < 6 mm | – | – | – | –
14 | COc1ccc(C2=NOC(P(=O)(O)O)C2)cc1 (racemic) | < 6 mm | 4 µM | < 6 mm | – | – | – | –
15 | COc1ccc(C2=N[C@@H](C(=O)NO)CO2)cc1 | 11 mm | 3 µM | 24 mm | – | – | – | –
16 | COc1ccc(C2=NOC(C(=O)NCO)C2)cc1 (racemic) | < 6 mm | > 400 µM | < 6 mm | – | – | – | –
17 | COc1ccc(C2=NO[C@@H]([C@H](O)CS)C2)cc1 (relative stereo) | < 6 mm | > 400 µM | < 6 mm | – | – | – | –
18 | COc1ccc(C2=NO[C@@H]([C@@H](O)CS)C2)cc1 (relative stereo) | < 6 mm | > 400 µM | < 6 mm | – | – | – | –
19 | COc1ccc(C2=NOC(C(=O)NN)C2)cc1 (racemic) | < 6 mm | > 425 µM | < 6 mm | – | – | – | –
20 | COc1ccc(C2=NOC(S(N)(=O)=O)C2)cc1 (centres undefined) | < 6 mm | > 1200 µM | < 6 mm | – | – | – | –
21 | COc1ccc(C2=NOC([C@H]3CS3)C2)cc1 (some centres undefined) | < 6 mm | – | < 6 mm | – | – | – | 800 µM
22 | COc1ccc(C2=NOC([C@@H]3CS3)C2)cc1 (some centres undefined) | < 6 mm | – | < 6 mm | – | – | – | 300 µM
